# Measurements: the RNAGym collection of RNA variant scans (doi:10.1126/science.aae0568)
# This sample holds only a part of the variants without activity.
# B1: tRNA (parent)
# chain: GUUCCGUUGGCGUAAUGGUAACGCGUCUCCCUCCUAAGGAGAAGACUGCGGGUUCGAGUCCCGUACGGAACG
# Variants of: B1
# Assay: yeast fitness relative to wild type (ratio to wild type); higher = fitter; tRNA-Arg(CCU), competitive growth, 37 C, YPD
# Outline: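 Genotype frequency changes were the basis for Darwinian fitness relative to wild type. The frequencies came from 100-nucleotide paired-end sequencing of gene amplicons from the start population and each end population of pooled yeast strains with tRNA-Arg(CCU) gene variants at the native locus. Competition ran in YPD at 37°C for 24 hours in six replicates, genotypes needed ≥ 100 starting reads, and estimates < 0.5 were set to 0.5.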
row,Variant,yeast fitness
1,GUUCCGUUGACGUAAUGGUAACGCGUCACCCUCCUAAGGAGAAGACUGCGGGUUCGAGACCCGUACGGAACG,≤ 0.5
2,GUUCCGUUGCCGUAAUGGUAACGCGUCUCCCUCCUAAGGAGAAGACUGCGGGUUCGAGUCCCGUACGGAACG,0.661
3,GUUCCGUUGACGUAAAGGUAACGCGUCCCCCUCCUAAGGAGCAGACUGCGGGUUCGAGUCCCGUAUGGAACG,≤ 0.5
4,GUUCCGUUGACGAAAUGGUAACGCGUCUCCCUCCUAAGGAGAAGACUGCGGGUUCGAGUCCCGUACGGAACG,0.684
5,GUUCCGUUGACGUAAUGGUAACGCGCCUGCUUCCUAAGGAGAAGACUGCGGGUUCGAGUCCCGUACGGAACG,≤ 0.5
6,GUUCCGUUGACGCAAUGGUAACGCGUCUCCGUCCUAAGGAGAAGACUGCGGGUUCGCGUCCCGUACGGAACG,0.587
7,GUUCCGUUGACGUAAUGGUAACGCGUCUCCCCCCUAAGGAGAAGACUGCGGGUUCGGGUCCCGUACGGAACG,≤ 0.5
8,GUUCCGUUGACGUAAUGGUAACGCGUCUCCCUCCUAAGGAGAAGACUGCGGGCUCGAGUCCCGUACGGAACG,0.608
9,GUUCCGUUGCCGUAUUGGUAACGCGUCUGCCUCCUAAGGAGAAGAUUGCGCGUUCGAGUCGCGUACGGAACG,≤ 0.5
10,GUUCCGUUGCCGUCAUGGUAACGCGUCUCCCUCCUAAGGAGAAGACUGCGGGUUCGAGUCACGUACAGCACG,≤ 0.5
11,GUUCCGUUGCCGUUAUGGUAACGCGUCUCCCUCCUAAGGAGAAGACUGCGGGUUCGAGUCCCGUACGGAACG,0.546
12,GUUCCGUUGCCGUGAUGGUAACGCGUCUCCCUCCUAAGGAGAAGACUGCGGGUUCGAGUCCCGUACGGAACG,0.569
13,GUUCCGUUGCCGUUAUGGUAACGCGUCUCCCCCCUAAGGAGAAGACUGCGGGUUCGAGUCCUGUACGGAACG,≤ 0.5
14,GUUCCGUUGCCGUAGUGGUAACGCGUGUCCCUCCUAAGGAGAAGACUGCGGGUUCGAGUCCCGUACGGAACG,0.695
15,GUUCCGUUGACGUAAUGGUAACGCGUCUCCCUCCUAAGGAGAAGACGGCGGGUUCGAGUCCCGUCCGGAACG,≤ 0.5
16,GUUCCGUUGACGUAAUGGUAACGCGUCUCCCUCCUAAGGAGAAGACUGCGGGUGCGAGUCCCGUACGGAACG,≤ 0.5
17,GUUCCGUUGCCGUAAUGGUGACGUGUCUCCCUCCUAACGAGAAGACUGCGGGGUCGAGUCCCGUACGGAACG,≤ 0.5
18,GUUCCGUUGCCGUAUUGGUAACGCGUCUGCCUCCUAAGGAGAAGAUUGCGCGUUCGAGUCCCGUGCGGAACG,≤ 0.5
19,GUUCCGUUGCCGUACUGGUAACGUGUCUCCCUCCUAAGGAGAAGACUGCGGGUCCGAGUACAGUACGGAACG,0.585

row,Variant,yeast fitness
1,GUUCCGUUGACGUAAUGGUAACGCGUCACCCUCCUAAGGAGUAGACUGCGGGUUCGAGUCCCGUACGGAACG,≤ 0.5
2,GUUCCGUUGACGAAAUGGUAACGCGUCUUCCUCCUAAGGAGAAGACUGGGGGUUCGAGUCCCGUACGGAACG,≤ 0.5
3,GUUCCGUUGACGAAAUGGUAACGCGUCUCCCUCCUAAGGAGAAGACUGCGGGUUCGAGUCCCGUACCGAACG,≤ 0.5
4,GUUCCGUUGACGUAAUGGUAACGCGCCUCCCUCCUGAGGAGAAGACUGCGGGUUCAAGUCCCGUACGGAACG,≤ 0.5
5,GUUCCGUUGACGAAAUGGUAACGUGUCUCCCUCCUAAGGAGAAGCCUGCGGGUUCGAGUCCCGUGGGGAACG,≤ 0.5
6,GUUCCGUUGACGUAAUGGUAACGCGACUCCCUCCUAAGGAGAGGACUGCGGGUUCGAGUCCCGUACGGAUCG,≤ 0.5
7,GUUCCGUUGCCGUUAUGGUAACGCGUCUCCCUCCUAAGGAGAAGACUGCGGGUUCGAGUCCUGUACGGAACG,0.51
8,GUUCCGUUGCCGUAAUGGUGACGUGUCUCCCUCCUAACGAGAAGACUGCGGGUUCCAGUCCCGUACGGAACG,0.561
9,GUUCCGUUGCCGUAAUGGUACCGCGUCUCGCCCCUAAGGAGAAGACUGCGGGUUCGAGUUCCGUACCGAACG,0.54
10,GUUCCGUUGACGUAAUGGUAACGCGUCUCCCUCCUAAGGAGAAGACUGCGGGUUCGACUCCCGUACGGAUCG,0.701
11,GUUCCGUUGCCGUCAUGGUAACGCGUCUCCCUCCUAAGGAGAAGACUGCGGGUUCGAGUCUCGUACGGAACG,≤ 0.5
12,GUUCCGUUGCCGUCAUGGUAACGCGUAUGCCUCCUAAGGAGAAGACUGCGGGUUCGCGUCCCGUUCGGAACG,≤ 0.5
13,GUUCCGUUGACGUAAAGGUAACGCGUCUCCCUCCUAAGGAGAAGACUGCGGGUUCGAGUCCCGUUCGGAACG,0.575
14,GUUCCGUUGACGGAAUGGUAACGCGUUUCCCUCCUAAGGAGAAGAGUGCGGGUUCGAGUCCCGUACGGCACG,0.506
15,GUUCCGUUGCCGUCAUGGUAACUCGUCUCCAUGCUAAGGAGAAGACUGCGGGUUCGAGUCCCGUACGGAACG,0.512
16,GUUCCGUUGACGUAAUGGUAACGCGUCUCCCUCCUAAGGAGAAGACUGCGGGUCCGAGUCCCGUACGAAGCG,≤ 0.5
17,GUUCCGUUGCCGUCAUGGUAACGCGUCUCCCUCCUAAGGAGAAGACUGCGGGUUCGAGUACCGUACGGAACG,≤ 0.5
18,GUUCCGUUGCCGUCAUGGUAACGCGUCUCCCUCCUAAGGAGAAGACUGCGGGUUCGAGUCCUGUACGGAACG,0.537
